The text below walks through data of ChEMBL document CHEMBL4765319, “Identification of a new series of flavopiridol-like structures as kinase inhibitors with high cytotoxic potency” (Eur J Med Chem, 2020).

One assay has as its target CDK2/Cyclin A2 (Homo sapiens, UniProt P24941). Description: Inhibition of human CDK2/cyclin A in presence of ATP by ADP-glo luminescent assay. The assay is classed as protein-complex assay. The method in brief:
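Human kinases tested over roughly 0.0003–10 μM by ADP-Glo luminescence with 10 μM ATP, in duplicate. IC50 is taken from dose-response curves.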
(In general: ADP-Glo turns the ADP formed in a reaction into a luminescent signal.)

A further assay concerns PC-3. Description: Antiproliferative activity against human PC-3 cells assessed as reduction in cell viability incubated for 72 hrs by CellTiter-Blue fluorescence assay. The settings on record: PC-3, 72 h. Background: Alamar Blue is a resazurin reagent that responds to reducing activity.
For assay [1], the system named is HCT-116. Description: Antiproliferative activity against human HCT-116 cells assessed as reduction in cell viability incubated for 72 hrs by CellTiter-Blue fluorescence assay. The settings on record: HCT-116, 72 h.
Assay [2] is filed under the species Sus scrofa. Description: Inhibition of porcine GSK3alpha/beta assessed as residual activity at 1 uM in presence of ATP by ADP-glo luminescent assay relative to control. A digest of the protocol: (§1)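 Porcine brain GSK3α/β, native and affinity-purified. Assayed by ADP-Glo luminescence with 10 μM ATP and 0.010 μg/μl GS-1 peptide substrate. Buffer A: 10 mM MgCl2, 1 mM EGTA, 1 mM DTT, 25 mM Tris-HCl pH 7.5, 50 μg/ml heparin. Compound tested at 10 or 1 μM. Result is % of maximal activity versus DMSO control, mean of n = 2.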

In another assay the test system is Plasmodium falciparum. Description: Inhibition of Plasmodium falciparum GSK3 assessed as residual activity at 10 uM in presence of ATP by ADP-glo luminescent assay relative to control. The method in brief: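 Recombinant P. falciparum GSK3, bacterially expressed, in buffer A (10 mM MgCl2, 1 mM EGTA, 1 mM DTT, 25 mM Tris-HCl pH 7.5, 50 μg/ml heparin). Substrate 0.010 μg/μl GS-1 peptide, 10 μM ATP, ADP-Glo luminescence. Compound at 10 or 1 μM; % residual activity vs DMSO control, mean n = 2.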

Assay [3] deals with K562. Description: Cell cycle arrest in human K562 cells assessed as accumulation at G2/M phase at 50 nM after 24 hrs by propidium iodide staining-based flow cytometric analysis (reference value: 12.9 %). Format: functional. A general note: A flow cytometer gives signals particle by particle.
For the next assay, the system named is MIA PaCa-2. Description: Antiproliferative activity against human MIA PaCa-2 cells assessed as reduction in cell viability incubated for 72 hrs by CellTiter-Blue fluorescence assay. To be noted: MIA PaCa-2, 72 h.
Another assay has as its system SK-BR-3. Description: Antiproliferative activity against human SK-BR-3 cells assessed as reduction in cell viability incubated for 72 hrs by CellTiter-Blue fluorescence assay. To be noted: SK-BR-3, 72 h.
Assay [4] has as its system K562. Description: Cell cycle arrest in human K562 cells assessed as increase in accumulation at G2/M phase after 24 hrs by propidium iodide staining-based flow cytometric analysis. The assay is classed as functional. To be noted: dose 25-100 nM.
The subject of assay [5] is HCT-116. Description: Cell cycle arrest in human HCT-116 cells assessed as accumulation at G2/M phase at 200 nM after 24 hrs by propidium iodide staining-based flow cytometric analysis (reference value: 31.5 %). Format: functional.
Assay [6] relates to K562. Description: Cell cycle arrest in human K562 cells assessed as accumulation at G0/G1 phase at 100 nM after 24 hrs by propidium iodide staining-based flow cytometric analysis (reference value: 21.4 %). The assay is classed as functional.
Assay [7] relates to HCT-116. Description: Cell cycle arrest in human HCT-116 cells assessed as accumulation at S phase at 500 nM after 24 hrs by propidium iodide staining-based flow cytometric analysis (reference value: 47.6 %). The assay is classed as functional.
For assay [8], the species on record is Sus scrofa. Description: Inhibition of porcine GSK3alpha/beta assessed as residual activity at 10 uM in presence of ATP by ADP-glo luminescent assay relative to control. A digest of the protocol: as §1
Assay [9] addresses T1, CDK2/Cyclin A2 (Homo sapiens) (UniProt P24941+P20248). Description: Inhibition of human CDK2/cyclin A assessed as residual activity at 10 uM in presence of ATP by ADP-glo luminescent assay relative to control. Format: protein-complex assay. A digest of the protocol:
(§2)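 Human kinases assayed by ADP-Glo luminescence with 10 μM ATP, compound at 10 or 1 μM. Activity is expressed as % of maximal activity relative to a DMSO control, mean n = 2.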

Assay [10] concerns K562. Description: Cell cycle arrest in human K562 cells assessed as accumulation at G2/M phase at 100 nM after 24 hrs by propidium iodide staining-based flow cytometric analysis (reference value: 12.9 %). Format: functional.
The test system of assay [11] is K562. Description: Cell cycle arrest in human K562 cells assessed as increase in accumulation at G0/G1 phase after 24 hrs by propidium iodide staining-based flow cytometric analysis. The assay is classed as functional. The settings on record: dose 25-100 nM.
Assay [12] has as its target T1, CDK2/Cyclin A2 (Homo sapiens). Description: Inhibition of human CDK2/cyclin A assessed as residual activity at 1 uM in presence of ATP by ADP-glo luminescent assay relative to control. The assay is classed as protein-complex assay. The method in brief: as §2
Assay [13] has as its system HCT-116. Description: Cell cycle arrest in human HCT-116 cells assessed as increase in accumulation at G2/M phase after 24 hrs by propidium iodide staining-based flow cytometric analysis. Format: functional. To be noted: dose 100-500 nM.
In a further assay the test system is Leishmania major. Description: Inhibition of Leishmania major CK1 assessed as residual activity at 1 uM in presence of ATP by ADP-glo luminescent assay relative to control.
The nature of assay [14]: Inhibition of human CDK10/cyclin M by ADP-Glo assay.
Assay [15] has as its system K562. Description: Cell cycle arrest in human K562 cells assessed as accumulation at S phase at 100 nM after 24 hrs by propidium iodide staining-based flow cytometric analysis (reference value: […]). The assay is classed as functional.
The species named for assay [16] is Sus scrofa. Description: Inhibition of porcine CK1delta/epsilon assessed as residual activity at 1 uM in presence of ATP by ADP-glo luminescent assay relative to control.
The target of assay [17] is Glycogen synthase kinase-3 beta (Homo sapiens, UniProt P49841). Description: Potency index, ratio of flavopiridol IC50 to test compound IC50 for human GSK3beta in presence of ATP by ADP-glo luminescent assay.
In assay [18] the test system is HCT-116. Description: Cell cycle arrest in human HCT-116 cells assessed as increase in accumulation at G0/G1 phase after 24 hrs by propidium iodide staining-based flow cytometric analysis. Format: functional. The settings on record: dose 100-500 nM.

Glycogen synthase kinase-3 beta, sequence (P49841 whole entry, looked up): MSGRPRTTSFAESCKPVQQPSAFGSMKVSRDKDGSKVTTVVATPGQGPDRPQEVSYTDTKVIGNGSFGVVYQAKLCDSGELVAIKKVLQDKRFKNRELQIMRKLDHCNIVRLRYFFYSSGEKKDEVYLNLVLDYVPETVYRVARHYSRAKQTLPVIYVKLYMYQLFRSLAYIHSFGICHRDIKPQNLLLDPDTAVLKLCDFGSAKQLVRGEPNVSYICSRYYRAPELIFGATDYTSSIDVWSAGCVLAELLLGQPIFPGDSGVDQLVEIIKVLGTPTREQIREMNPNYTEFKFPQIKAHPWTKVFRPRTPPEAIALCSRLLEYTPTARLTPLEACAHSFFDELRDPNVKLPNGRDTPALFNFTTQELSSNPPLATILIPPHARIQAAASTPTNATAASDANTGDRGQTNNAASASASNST

As usually defined, the IC50 is the concentration that inhibits the measured activity by half. Take `CN1CC=C(c2c(O)cc(O)c3c(=O)cc(-c4ccc(Sc5nc6ccccc6n5C)cc4Cl)oc23)CC1`: the half-maximal inhibitory concentration (IC50) amounted to 1730 nM at CDK2/Cyclin A2; 85 nM with PC-3; 81 nM in the assay on HCT-116 [1]; 52.9 nM with MIA PaCa-2; 53.7 nM in the assay with SK-BR-3; 149 nM in assay [14]. The Activity in the assay listed under Sus scrofa [2] is 31%; with Plasmodium falciparum, 46%; in the assay with K562 [3] it was 22.7%; with K562 [4], “Dose-dependent effect”; with HCT-116 [5], 30.9%; with K562 [6], 50.3%. Moreover, the Activity was 25.1% with HCT-116 [7]; 10% in the assay filed under Sus scrofa [8]; 30% in assay [9]; 28.7% in the assay on K562 [10]; “Dose-dependent effect” with K562 [11]; 87% in [12]. Also, the Activity result with HCT-116 [13] was “Dose-dependent effect”; with Leishmania major, 62%; in the assay on K562 [15] it was 21%; in the assay listed under Sus scrofa [16] it was 90%; in the assay with HCT-116 [18] it was “Dose-dependent effect”. For the same compound, in assay [17], the Ratio IC50 was determined as 20.
